Most compounds without a hit are left out; they make up all but 3.8% or so of the library.
SDO1 yeast rescue = restores growth of sdo1-depleted yeast. z-score at 10 µM. S. cerevisiae sdo1-depleted JHY4D growth rescue, OD600 30 h; stronger effect = higher value; pdr5 snq2 efflux-pump mutant strain. hit rate 0.21% among 140,000;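 active = z-score above 3 at both the 24 hr and the 30 hr optical density reads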;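 note: z-score against mean and SD of all compound wells on the same plate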
Yeast lifespan up = yeast lifespan extension. inhibition of the nicotinamide effect, % at 10 µM. S. cerevisiae growth with nicotinamide, OD615; deaD strain in restrictive glucose medium. AID 775. hit rate 0.68% among 130,000;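 active = inhibition above a set limit, placed 3 SD over the median of all compounds, cut at about 26% in these data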;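 note: 0% = nicotinamide-treated wells and 100% = cells grown without nicotinamide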
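Test system: DeaD-strain S. cerevisiae / Buffer or medium: restrictive glucose medium / Also added: nicotinamide 1.5 mM / Doses: one concentration, 10 µM, DMSO 0.25% / Schedule: 48 h at 30 °C / Signal: OD615 measurement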
Yeast growth inh = reduces growth of yeast BB579 in restrictive medium | S. cerevisiae BB579 growth, OD615, 48 h | inhibition, % at 10 µM | hit rate 0.51% among 140,000;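 active = inhibition above a set limit, 3 SD over the mean compound inhibition, cut at about 44% in these data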
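System: Saccharomyces cerevisiae DeaD strain BB579, replicative lifespan model yeast. Buffer or medium: restrictive glucose-based CSMM-D medium. Doses: one dose, 10 µM compound with 0.25% DMSO. Timing: 4 h preincubation and 48 h exposure at 30 °C. Detection: turbidity as optical density at 615 nm. Benchmarks: amphotericin B 10 µg/mL, positive.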
RAM network inh = inhibitors of the yeast RAM network | S. cerevisiae dse1pr::URA3 reporter, 5-FOA growth OD615, 2 d; analog-sensitive cbk1-as2 kinase mutant strain | AID 868 | hit rate 1.8% among 190,000 | inhibition, % at 50 µM;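 active = inhibition above a set limit, 3 SD over mean compound inhibition, cut at about 8.4% in these data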;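 note: 0% = DMSO-only wells with no growth and 100% = 10 µM 1-NA-PP1 full growth; inhibition rescues growth on 5-FOA so higher OD means more RAM inhibition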
Measles CPE = protection of cells from measles virus. Measles virus-infected cells, CPE protection, absorbance. protection (pct of control), % at 4 µM. hit rate 1.5% among 140,000; in the data active = protection mostly above about 24%, no sharp cut-off; inactive = mostly below about 26%
RAM 5-FOA = RAM network inhibitors in efflux-deficient yeast; 1,200 tested, under 10 active; shares compounds with RAM network inh; S. cerevisiae efflux-deficient reporter strain, 5-FOA growth OD615, 2 days; max inhibition, %; AID 1305; call rule not given here;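 note: plate controls were vehicle for no effect and reference inhibitor for full effect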
* marks the source's active call; other numbers are inactive results; [ ] = remark or other dose.

CCN(CC)S(=O)(=O)c1ccc(N2CCN(c3cccc(OC)c3)CC2)c([N+](=O)[O-])c1 was read as SDO1 yeast rescue 0.37, Yeast lifespan up 12, Yeast growth inh -28, RAM network inh 13*, Measles CPE 3 and RAM 5-FOA 5.
CCC(C(=O)Nc1ccsc1C(=O)OC)c1ccccc1 (stereo not given) was read as RAM network inh 17* and RAM 5-FOA 3.
`O=C(Nc1ccn(Cc2cccc3ccccc23)n1)c1cccnc1` gave RAM network inh 12* and RAM 5-FOA 2.
Screening Cc1ccc(C(=O)c2cc3ccccc3o2)cc1C returned SDO1 yeast rescue -0.38, Yeast lifespan up -13, Yeast growth inh -21, RAM network inh 15*, Measles CPE 9 and RAM 5-FOA 3.
Screening Cc1nn(Cc2c(Cl)cccc2Cl)c(C)c1NC(=O)Cn1nc([N+](=O)[O-])c(Cl)c1C returned SDO1 yeast rescue -0.67, Yeast lifespan up 5, Yeast growth inh -18, RAM network inh 13*, Measles CPE 19 and RAM 5-FOA 2.
Screening COc1ccccc1-c1noc(-c2cc(OC)c(OC)c(OC)c2)n1 returned SDO1 yeast rescue -1.5, Yeast lifespan up -8, Yeast growth inh -28, RAM network inh 6 and Measles CPE 10.
For CCn1cc(C2C3=C(CC(C)(C)CC3=O)N(c3ccccc3)C3=C2C(=O)CC(C)(C)C3)c(C)n1 the results were SDO1 yeast rescue -0.07, Yeast lifespan up -2, Yeast growth inh -7, RAM network inh 4 and Measles CPE 33.
Screening Fc1ccc(Oc2nccc(-c3ccc(Cl)cc3)n2)cc1 returned SDO1 yeast rescue -0.34, Yeast lifespan up -15, Yeast growth inh -51, RAM network inh 2 and Measles CPE 5.
For O=C(Nc1cccnc1Cl)c1ccc2c(Cl)c3c(nc2c1)CCC3 the results were RAM network inh 12* and RAM 5-FOA 4.
For O=C(O)c1ccccc1-c1csc(-c2ccccc2)n1 the results were RAM network inh -1.
CCOC(=O)N1CCN(C(=O)CCC(=O)N2CCOc3ccc(C)cc32)CC1 was read as SDO1 yeast rescue 0.36, Yeast lifespan up -20, Yeast growth inh -33, RAM network inh 2 and Measles CPE 7.
C=CCc1ccccc1OCC(O)CN(CC)CC (stereo not given) was read as SDO1 yeast rescue 0.05, Yeast lifespan up -7, Yeast growth inh 32, RAM network inh 1 and Measles CPE 24.
For COc1ccc(C(=O)Nc2ccccc2C(=O)NC(Cc2ccc(O)cc2)C(=O)NNC(=O)c2ccncc2)cc1 (stereo not given) the results were RAM network inh 1.
For C=CCn1c(=O)c(C(=O)OCC)c(O)c2ccccc21 the results were RAM network inh -3.
`CSCCC(NS(=O)(=O)c1ccc2ccccc2c1)C(=O)OCC(=O)c1ccc(C(C)C)cc1` (stereo not given) gave SDO1 yeast rescue -0.15, Yeast lifespan up 6, Yeast growth inh -16, RAM network inh 15*, Measles CPE 3 and RAM 5-FOA 4.
CCCNc1ncnc2c1cnn2-c1ccc(OC)cc1 was read as SDO1 yeast rescue 1.8[15.7 µM], Yeast lifespan up -15, Yeast growth inh -11, RAM network inh 3 and Measles CPE 9.
For Cc1ccc(CCSc2ccc(C(C)C)cc2)cn1 the results were SDO1 yeast rescue -1.9, Yeast lifespan up -5, Yeast growth inh -26 and RAM network inh 1.
`Cc1cccc(OCC(=O)O/N=C(\N)Cc2ccc(Cl)cc2)c1` gave SDO1 yeast rescue -2.9, Yeast lifespan up -11, Yeast growth inh -59, RAM network inh -1 and Measles CPE 24.
CCN(CC)c1ccc(/C=N/OC(C)C(=O)Nc2ccc(C)cc2)cc1 (stereo not given) was read as SDO1 yeast rescue -0.87, Yeast lifespan up 0, Yeast growth inh -26, RAM network inh 0 and Measles CPE 8.
`Cc1c(C(=O)N/N=C/C(C)C)[nH]c2ccc([N+](=O)[O-])cc12` gave SDO1 yeast rescue 0.47, Yeast lifespan up -4, Yeast growth inh -36, RAM network inh -1 and Measles CPE 7.
For Cc1ccc(S(=O)(=O)N(c2ccc(Br)cc2)C2C=CS(=O)(=O)C2)cc1 (stereo not given) the results were RAM network inh 4.
`CC(C)(C)c1cc(C(=O)O)n[nH]1` gave SDO1 yeast rescue -0.07, Yeast lifespan up -7, Yeast growth inh -35, RAM network inh 0 and Measles CPE 3.
CCOC(=O)c1sc(NC(=O)CCCn2nc([N+](=O)[O-])cc2C)c(C(=O)OCC)c1C was read as SDO1 yeast rescue -0.27, Yeast lifespan up 2, Yeast growth inh -1, RAM network inh 13*, Measles CPE 19 and RAM 5-FOA 2.
`CCOC(=O)c1c(-c2ccc(OC)cc2)csc1NC(=O)CSc1ccccc1` gave SDO1 yeast rescue 0.1, Yeast lifespan up -2, Yeast growth inh -26, RAM network inh 15*, Measles CPE 6 and RAM 5-FOA 3.
Screening C=CCn1c(-c2cccn(Cc3ccccc3)c2=O)n[nH]c1=S returned SDO1 yeast rescue 0.34, Yeast lifespan up -3, Yeast growth inh -13, RAM network inh -1 and Measles CPE 17.
`CC(C)/C=C1\CC/C(=C\c2cccnc2)C1=O` gave RAM network inh 1.
`CCOc1cc(S(=O)(=O)Nc2ccc(CC)cc2)ccc1Cl` gave SDO1 yeast rescue -2.9, Yeast lifespan up 11, Yeast growth inh -69, RAM network inh 14*, Measles CPE 17 and RAM 5-FOA 1.
`C=C(C)c1cccc(C(C)(C)NC(=O)Nc2ncccn2)c1` gave SDO1 yeast rescue -1.8, Yeast lifespan up -3, Yeast growth inh -30, RAM network inh 2 and Measles CPE 5.
For Clc1cccc(Cl)c1-c1nnc2cccc(Cl)n12 the results were SDO1 yeast rescue -0.82, Yeast growth inh -19, RAM network inh 1 and Measles CPE 8.
`O=C(COC(=O)c1ccc(-c2ccccc2)cc1)Nc1ccccc1-c1ccccc1` gave SDO1 yeast rescue -0.04, Yeast lifespan up 5, Yeast growth inh -30, RAM network inh 12*, Measles CPE 2 and RAM 5-FOA 3.
For CC(OC(=O)c1ccccc1NS(=O)(=O)c1cccc(C(F)(F)F)c1)C(=O)N(C)Cc1ccccc1 (stereo not given) the results were SDO1 yeast rescue -0.76, Yeast lifespan up 8, Yeast growth inh -21, RAM network inh 13*, Measles CPE 3 and RAM 5-FOA 2.
O=C(CCN1C(=O)S/C(=C\c2ccccc2)C1=O)Nc1ccc(S(=O)(=O)Nc2nccs2)cc1 was read as SDO1 yeast rescue -0.14, Yeast lifespan up -9, Yeast growth inh -15, RAM network inh 3 and Measles CPE 4.
O=C(c1ccccc1)c1sc(N2CCCCCC2)nc1-c1ccccc1 was read as SDO1 yeast rescue -0.8, Yeast lifespan up 2, Yeast growth inh -58, RAM network inh 12*, Measles CPE 1 and RAM 5-FOA 4.
For CCCCOc1ccc(/C=C2/Sc3ccccc3C2=O)cc1 the results were SDO1 yeast rescue -1.2, Yeast lifespan up -14, Yeast growth inh -39, RAM network inh 17*, Measles CPE 4 and RAM 5-FOA 5.
